Columns and labels:
P06732 = assay: (§1) Concentration required to antagonise the creatine kinase release induced by Bothrops jararacussu venom; format: functional
Bothrops jararacussu = assay: as §1; format: functional, organism-based
[1] = biological target: GABA-A receptor; anion channel; assay: Inhibition of [3H]flunitrazepam binding to rat brain synaptosomes; format: subcellular
Method in brief: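 Crude rat brain synaptosomes (200 µg protein; cerebellum and brainstem removed) were incubated with 0.2 nM [3H]-flunitrazepam in buffered Krebs solution for 90 min at 4 °C.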

[2] = Tested for antimyotoxic activity of the compound; format: functional
Rattus norvegicus = species on record: Rattus norvegicus; assay: Tested for the inhibitory activity against rat kidney Na+, K+-ATPase; format: functional
Method in brief: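 Na+,K+-ATPase was taken from partially purified rat kidney microsomes. Inhibition was measured by phosphate release (Fiske–Subbarow) using 1.2 mM ATP.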

[3] = biological target: T1, Polyunsaturated fatty acid 5-lipoxygenase (Homo sapiens, UniProt P09917); assay: Tested for the inhibitory activity against 5-lipoxygenase
T1 sequence (P09917 whole entry): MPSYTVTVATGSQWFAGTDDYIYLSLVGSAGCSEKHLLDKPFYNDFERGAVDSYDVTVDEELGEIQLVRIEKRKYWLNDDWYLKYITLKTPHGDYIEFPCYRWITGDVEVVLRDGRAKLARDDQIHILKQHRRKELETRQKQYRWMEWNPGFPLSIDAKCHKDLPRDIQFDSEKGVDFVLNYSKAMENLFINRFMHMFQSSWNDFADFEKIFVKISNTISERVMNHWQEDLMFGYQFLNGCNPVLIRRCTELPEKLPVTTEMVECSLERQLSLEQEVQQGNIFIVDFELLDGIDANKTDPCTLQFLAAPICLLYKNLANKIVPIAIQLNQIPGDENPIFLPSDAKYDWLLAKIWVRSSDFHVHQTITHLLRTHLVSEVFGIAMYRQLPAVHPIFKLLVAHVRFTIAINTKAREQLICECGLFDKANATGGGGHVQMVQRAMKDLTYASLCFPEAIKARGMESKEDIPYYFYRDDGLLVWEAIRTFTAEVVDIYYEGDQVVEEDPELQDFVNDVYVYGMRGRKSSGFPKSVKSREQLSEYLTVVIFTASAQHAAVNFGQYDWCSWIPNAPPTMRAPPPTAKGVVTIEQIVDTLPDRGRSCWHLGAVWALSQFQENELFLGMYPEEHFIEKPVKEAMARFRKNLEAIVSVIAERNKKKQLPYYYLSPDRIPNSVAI

Sequence of P06732 (P06732 whole entry): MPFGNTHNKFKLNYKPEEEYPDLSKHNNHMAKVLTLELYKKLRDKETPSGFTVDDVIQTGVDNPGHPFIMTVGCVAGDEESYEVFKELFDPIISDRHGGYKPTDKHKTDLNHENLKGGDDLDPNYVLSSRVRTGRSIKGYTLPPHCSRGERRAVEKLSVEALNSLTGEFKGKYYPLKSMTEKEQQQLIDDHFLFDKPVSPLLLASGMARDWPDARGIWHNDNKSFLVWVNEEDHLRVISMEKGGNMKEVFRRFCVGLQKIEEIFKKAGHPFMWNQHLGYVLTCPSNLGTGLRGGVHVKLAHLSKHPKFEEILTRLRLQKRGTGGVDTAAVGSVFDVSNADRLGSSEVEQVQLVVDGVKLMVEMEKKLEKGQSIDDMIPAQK

Q: Which Concentration (P06732) does the source give for `O=c1oc2cc(O)ccc2c2oc3cc(O)c(O)cc3c12` here?
A: 30 µM

Q: With `O=c1oc2cc(O)ccc2c2oc3cc4c(cc3c12)OCO4` as the compound, how does the Concentration (P06732) read?
A: 30 µM

Q: For `COc1cc2oc(=O)c3c4cc(O)c(O)cc4oc3c2cc1O`, which Concentration (Bothrops jararacussu) is on record?
A: 30 µM

Q: What about the IC50 [1] of the same compound?
A: > 100 µM

Q: What about the IC50 [2] of the same compound?
A: 1 µM

Q: And the IC50 (Rattus norvegicus)?
A: 0.5 µM

Q: With `COc1cc(O)c2c(c1)oc(=O)c1c3cc(O)c(O)cc3oc21` [WEDELOLACTONE] as the compound, how does the IC50 [3] read?
A: 2.5 µM

Q: What about the IC50 [1] of the same compound?
A: 2 µM

Q: What about the IC50 (Rattus norvegicus) of the same compound?
A: 0.7 µM

Q: Which Concentration (P06732) does the source give for `COc1cc2oc(=O)c3c4cc(OC)c(O)cc4oc3c2cc1O` here?
A: 30 µM

Q: Which Concentration (P06732) does the source give for `COc1cc2oc3c4ccc(O)cc4oc(=O)c3c2cc1O` here?
A: 30 µM

— ChEMBL document CHEMBL1134741, “Synthesis and preliminary pharmacological evaluation of coumestans with different patterns of oxygenation” (Bioorg Med Chem Lett, 2001)
